Assay results taken from ChEMBL document CHEMBL3108700, “Designing anti-inflammatory drugs from parasitic worms: a synthetic small molecule analogue of the Acanthocheilonema viteae product ES-62 prevents development of collagen-induced arthritis” (J Med Chem, 2013).
The source made the active and inactive calls. No rule for the calls is given here.

Legend:
TLR2/TLR6 (Mus musculus) [1] = molecular target: T1, TLR2/TLR6 (Mus musculus) (UniProt Q9QUN7+Q9EPW9); experiment: Inhibition of TLR2/6 in BALB/c mouse BMDM assessed as downregulation of BLP-stimulated IL-12p40 level at 5 ug/ml preincubated for 18 hrs followed by BLP challenge measured after 24 hrs by ELISA relative to control; assay type: protein-complex assay
Procedure, shortened: (§1)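 BALB/c male bone marrow macrophages were differentiated 7 days with L929 supernatant (≥99% CD11b+/F4/80+). Cells were plated at 2 × 10^5/well in triplicate, rested overnight, and given compounds at 5 μg/mL for 18 h. They were then stimulated with 100 ng/mL S. minnesota LPS, 10 ng/mL Pam3CSK4 (BLP) or 0.01 μM CpG for 24 h. Supernatant IL-12p40 and IL-6 were measured by ELISA (sensitivity 16 pg/mL).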

[2] = molecular target: T2, Toll-like receptor 4 (Mus musculus) (UniProt Q9QUK6); experiment: Inhibition of TLR4 in BALB/c mouse BMDM assessed as downregulation of LPS-stimulated IL-6 level at 5 ug/ml preincubated for 18 hrs followed by LPS challenge measured after 24 hrs by ELISA relative to control; procedure, shortened: as §1
T2 sequence (whole entry): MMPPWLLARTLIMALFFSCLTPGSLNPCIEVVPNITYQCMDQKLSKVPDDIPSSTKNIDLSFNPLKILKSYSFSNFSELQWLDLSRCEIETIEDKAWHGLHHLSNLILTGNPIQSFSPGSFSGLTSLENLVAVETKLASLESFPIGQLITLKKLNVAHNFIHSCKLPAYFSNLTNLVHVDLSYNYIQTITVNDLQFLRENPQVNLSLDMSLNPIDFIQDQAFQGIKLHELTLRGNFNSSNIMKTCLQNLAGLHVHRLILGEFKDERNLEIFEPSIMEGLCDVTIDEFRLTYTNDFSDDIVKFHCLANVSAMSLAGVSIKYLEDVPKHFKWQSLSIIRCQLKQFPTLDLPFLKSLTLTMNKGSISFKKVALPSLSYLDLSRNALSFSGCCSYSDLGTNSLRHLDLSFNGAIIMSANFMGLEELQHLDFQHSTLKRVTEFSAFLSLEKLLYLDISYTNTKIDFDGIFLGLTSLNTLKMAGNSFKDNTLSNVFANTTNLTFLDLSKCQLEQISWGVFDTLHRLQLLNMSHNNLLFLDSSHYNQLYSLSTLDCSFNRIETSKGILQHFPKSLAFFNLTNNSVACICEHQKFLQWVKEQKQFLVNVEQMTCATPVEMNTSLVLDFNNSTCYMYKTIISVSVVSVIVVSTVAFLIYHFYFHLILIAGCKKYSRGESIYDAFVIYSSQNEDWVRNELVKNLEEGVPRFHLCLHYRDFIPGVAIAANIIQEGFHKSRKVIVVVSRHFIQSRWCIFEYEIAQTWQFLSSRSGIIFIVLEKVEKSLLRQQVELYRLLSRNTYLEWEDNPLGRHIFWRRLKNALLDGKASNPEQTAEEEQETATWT

[3] = molecular target: T3, Toll-like receptor 9 (Mus musculus) (UniProt Q9EQU3); experiment: Inhibition of TLR9 in BALB/c mouse BMDM assessed as downregulation of CpG-stimulated IL-6 level at 5 ug/ml preincubated for 18 hrs followed by CpG challenge measured after 24 hrs by ELISA relative to control; procedure, shortened: as §1
T3 sequence (whole entry): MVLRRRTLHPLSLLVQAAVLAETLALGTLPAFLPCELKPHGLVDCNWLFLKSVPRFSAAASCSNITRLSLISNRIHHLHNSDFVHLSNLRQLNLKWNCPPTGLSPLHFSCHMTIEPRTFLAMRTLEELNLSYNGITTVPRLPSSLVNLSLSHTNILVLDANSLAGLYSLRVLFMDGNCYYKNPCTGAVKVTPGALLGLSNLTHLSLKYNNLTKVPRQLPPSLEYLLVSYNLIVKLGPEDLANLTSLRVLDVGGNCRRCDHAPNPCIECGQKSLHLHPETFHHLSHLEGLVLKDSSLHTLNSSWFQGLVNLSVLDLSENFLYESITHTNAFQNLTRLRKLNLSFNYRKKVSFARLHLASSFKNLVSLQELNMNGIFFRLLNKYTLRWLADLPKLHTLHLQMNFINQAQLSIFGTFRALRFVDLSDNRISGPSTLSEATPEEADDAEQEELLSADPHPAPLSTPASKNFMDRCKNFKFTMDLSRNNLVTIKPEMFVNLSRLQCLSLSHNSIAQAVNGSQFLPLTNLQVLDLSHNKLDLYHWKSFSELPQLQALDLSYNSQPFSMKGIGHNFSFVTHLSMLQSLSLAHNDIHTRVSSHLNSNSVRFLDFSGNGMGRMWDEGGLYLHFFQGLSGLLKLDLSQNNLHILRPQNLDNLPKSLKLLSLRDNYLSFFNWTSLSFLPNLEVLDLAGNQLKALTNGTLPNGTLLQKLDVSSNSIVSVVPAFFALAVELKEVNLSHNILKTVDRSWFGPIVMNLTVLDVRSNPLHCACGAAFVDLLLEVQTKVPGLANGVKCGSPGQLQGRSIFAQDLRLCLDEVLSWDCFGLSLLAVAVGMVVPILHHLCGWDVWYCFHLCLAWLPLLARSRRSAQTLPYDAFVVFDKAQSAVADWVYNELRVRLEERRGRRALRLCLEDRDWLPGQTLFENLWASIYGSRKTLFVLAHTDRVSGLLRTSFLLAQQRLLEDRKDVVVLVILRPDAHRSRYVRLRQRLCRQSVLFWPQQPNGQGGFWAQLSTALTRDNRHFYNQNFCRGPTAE

[4] = molecular target: T2, Toll-like receptor 4 (Mus musculus); experiment: Inhibition of TLR4 in BALB/c mouse BMDM assessed as downregulation of LPS-stimulated IL-12p40 level at 5 ug/ml preincubated for 18 hrs followed by LPS challenge measured after 24 hrs by ELISA relative to control; procedure, shortened: as §1
[5] = molecular target: T3, Toll-like receptor 9 (Mus musculus); experiment: Inhibition of TLR9 in BALB/c mouse BMDM assessed as downregulation of CpG-stimulated IL-12p40 level at 5 ug/ml preincubated for 18 hrs followed by CpG challenge measured after 24 hrs by ELISA relative to control; procedure, shortened: as §1
TLR2/TLR6 (Mus musculus) [6] = molecular target: T1, TLR2/TLR6 (Mus musculus); experiment: Inhibition of TLR2/6 in BALB/c mouse BMDM assessed as downregulation of BLP-stimulated IL-6 level at 5 ug/ml preincubated for 18 hrs followed by BLP challenge measured after 24 hrs by ELISA relative to control; assay type: protein-complex assay; procedure, shortened: as §1

SMILES	inhibition (TLR2/TLR6 (Mus musculus) [1])	inhibition [2]	inhibition [3]	inhibition [4]	inhibition [5]	inhibition (TLR2/TLR6 (Mus musculus) [6])
O=S(=O)(Cc1ccccc1)NCCN1CCCC1	inactive	inactive	inactive	inactive	inactive	inactive
CN(C)CCNCCS(=O)(=O)c1ccccc1	inactive	inactive	inactive	inactive	inactive	inactive
O=S(=O)(CCN1CCOCC1)Cc1cccc(F)c1	inactive	inactive	inactive	inactive	inactive	inactive
O=S(=O)(CCN1CCCC1)NCc1ccc(Br)cc1	inactive	inactive	inactive	inactive	inactive	inactive
Cc1ccc(CNS(=O)(=O)CCN2CCOCC2)cc1	inactive	inactive	inactive	inactive	inactive	inactive
Cc1ccc(CS(=O)(=O)CCC[N+]2(C)CCCC2)cc1	inactive	inactive	inactive	inactive	inactive	inactive
O=[N+]([O-])c1ccc(CNS(=O)(=O)CCN2CCOCC2)cc1	inactive	inactive	inactive	inactive	inactive	inactive
Cc1ccc(CS(=O)(=O)CC[N+]2(C)CCCC2)cc1	Active	inactive	inactive	Active	inactive	inactive
CN(C)CCS(=O)(=O)Nc1ccccc1	inactive	inactive	inactive	Active	inactive	inactive
CC(C)NCCS(=O)(=O)c1ccccc1	Active	inactive	inactive	inactive	inactive	inactive
COc1cccc(C(=O)NCCN2CCOCC2)c1	Active	inactive	Active	Active	inactive	inactive
C[N+]1(CCCS(=O)(=O)Cc2ccc(Br)cc2)CCCC1	inactive	inactive	inactive	inactive	inactive	inactive
CN(C)CCN(C)CCS(=O)(=O)NCc1ccc(Br)cc1	inactive	inactive	inactive	Active	Active	Active
Cc1ccc(CS(=O)(=O)CCCN2CCOCC2)cc1	inactive	inactive	inactive	inactive	inactive	inactive
CN(C)CCS(=O)(=O)NCc1ccc(Br)cc1	inactive	inactive	inactive	inactive	inactive	inactive
COc1cccc(C(=O)NCCN2CCCC2)c1	Active	inactive	Active	Active	inactive	inactive
Cc1ccc(CS(=O)(=O)NCCCN(C)C)cc1	inactive	inactive	inactive	inactive	inactive	inactive
O=S(=O)(CCN1CCCC1)Cc1ccc(Br)cc1	inactive	inactive	inactive	Active	inactive	inactive
O=S(=O)(CCN1CCCC1)Nc1ccccc1	inactive	inactive	inactive	Active	Active	inactive
CN(C)CCS(=O)(=O)Nc1ccc(F)cc1	inactive	inactive	inactive	Active	inactive	inactive
Cc1ccc(CNS(=O)(=O)CCN2CCCC2)cc1	inactive	inactive	inactive	inactive	inactive	inactive
O=S(=O)(Cc1ccc2ccccc2c1)NCCN1CCCC1	inactive	inactive	inactive	inactive	inactive	Active
CC[C@@H](C)NCCS(=O)(=O)Cc1ccc(Br)cc1	inactive	inactive	inactive	inactive	inactive	inactive
Cc1ccc(CS(=O)(=O)CCC[N+](C)(C)C)cc1	inactive	inactive	inactive	inactive	inactive	inactive
